Measurements collected from several papers.
Each line is one published result; the experiments were not run side by side.

SMILES | host | sample | route | dose | time | setting | concentration
COc1cc(F)c([C@@H]2CNC(=O)[C@H]2NC(=O)Nc2ccccc2)c(F)c1 | C57BL/6 mouse | plasma | oral | 3 mg/kg | 2 h | – | 84 nM
O=S(=O)(c1cccc(C(F)(F)F)c1)N1CCc2ccc(OCc3c(F)cncc3Cl)cc21 | mouse | plasma | intraperitoneal | 10 mg/kg | 4 h | – | 210 nM
C[C@]12C[C@@]34C=CC(=O)[C@@](C)(CCC(=O)Nc5c(O)ccc(C(=O)O)c5O)[C@@H]3[C@H](C[C@@H]1C4)O2 | male C57BL/6 mouse | plasma | intravenous | 3 mg/kg | 5 min | single dose | 20000 nM
CC(C)CN(C[C@@H](O)[C@H](Cc1ccccc1)NC(=O)O[C@H]1CO[C@H]2OCC[C@H]21)S(=O)(=O)c1ccc(N)cc1 | BALB/c mouse | brain | intravenous | 2.5 mg/kg | 3 h | – | 1.19 ng/g
O=S(=O)(c1cccc(C(F)(F)F)c1)N1CCc2ccc(OCc3c(Cl)cncc3Cl)cc21 | mouse | plasma | intraperitoneal | 10 mg/kg | 2 h | – | 890 nM
O=c1cc(-c2ccccc2)oc2c(O)c(O)ccc12 | male CD-1 mouse | plasma | oral | 50 mg/kg | 4 h | – | 24 ng/mL
O=c1nc(N2CCN(CC3CCCCC3)CC2)sc2c([N+](=O)[O-])cc(C(F)(F)F)cc12 | CD-1 mouse | lung | intravenous | 10 mg/kg | 15 min | – | 2830 ng/mL
O=C(N/N=C/c1ccc2ccccc2c1)c1ccc(O)cc1 | male C57BL/6 mouse | plasma | intraperitoneal | 30 mg/kg | 2 h | – | ~200 nM
c1ccc(-c2nc(N3CCC(c4ccccn4)C3)c3ccccc3n2)nc1 (stereo not shown) | female BALB/c mouse | plasma | oral | 50 mg/kg | 24 h | – | 63.5 ng/mL
CC(C)Cc1nn(C)c(=O)c2c(SCCCO)n(Cc3cccc4ccccc34)cc12 | mouse | lung | intraperitoneal | 20 mg/kg | 7 days | single dose | 0 nM
COc1ccc2[nH]c3c(C)c4ccnc(C(=O)N[C@H](C)CN(C)C)c4cc3c2c1 | male C57BL/6 mouse | plasma | intraperitoneal | 10 mg/kg | 2 h | single dose | 40 nM
O=C(O)C1CCN(c2ncc(-c3ccc4c(c3)OCCCO4)s2)CC1 | male Swiss mouse | plasma | oral | 30 mg/kg | 2 h | single dose | 5990 ng/mL
O=S(=O)(c1cccc(C(F)(F)F)c1)N1c2cc(OCc3c(Cl)cncc3Cl)ccc2CC1C(F)(F)F (stereo not shown) | mouse | plasma | intraperitoneal | 10 mg/kg | 4 h | – | 160 nM
CN(C(=O)n1cnc(-c2ccc[n+]([O-])c2)c1)C1CCCCC1 | male CD-1 mouse | plasma | oral | 10 mg/kg | 8 h | – | 83 ng/mL
CSc1cc(Oc2ccnc3[nH]c(=O)cnc23)ccc1NC(=O)Nc1cc(C(C)(C)C)nn1-c1ccccc1 | BALB/c mouse | plasma | oral | 10 mg/kg/day | 14 h | – | ~1000 nM
COc1cc(C)c(Sc2cnc(NC(=O)c3ccc(N4CCN(CCCCCCCNC(=O)COc5cccc6c5C(=O)N(C5CCC(=O)NC5=O)C6=O)CC4)cc3)s2)cc1C(=O)N1CCN(C(C)=O)CC1 (stereo not shown) | male C57BL/6 mouse | plasma | intraperitoneal | 10 mg/kg | 8 h | single dose | ~100 nM
CC(C)Oc1cccc(-c2cnc(N3CCC(C(N)=O)CC3)s2)c1 | male Swiss mouse | plasma | oral | 30 mg/kg | 30 min | single dose | 416 ng/mL
CC(C)(Nc1nc(-c2ccccn2)nc2ccccc12)c1ccccn1 | female BALB/c mouse | plasma | oral | 50 mg/kg | 1 h | – | 4740 ng/mL
O=S(=O)(c1ccc(-c2ccc3nccc(Nc4ccncn4)c3c2)cc1)N1CCOCC1 | female BALB/c mouse | plasma | intraperitoneal | 10 mg/kg | 15 min | – | 4460 ng/mL
Cc1c2ccnc(C(=O)N[C@H](C)CN(C)C)c2cc2c3cc(O)ccc3n(C)c12 | male C57BL/6 mouse | brain | intraperitoneal | 10 mg/kg | 2 h | single dose | 80 nM
Cc1ccc(-c2cccc3cnc(Nc4ccc(C(=O)N5CCOCC5)cc4)nc23)cn1 | mouse | brain | intraperitoneal | 10 mg/kg | 2 h | – | 0 nM
O=S(=O)(c1cccc(C(F)(F)F)n1)N1CCc2ccc(OCc3c(F)cccc3Cl)cc21 | mouse | plasma | intraperitoneal | 10 mg/kg | 4 h | – | 120 nM
